# Assays:
# Histone deacetylase 1 [1] = biological target: T1, Histone deacetylase 1 (Homo sapiens, UniProt Q13547); assay: Inhibition of HDAC1 (unknown origin) using Boc-Lys (Ac)-AMC as substrate measured after 60 mins by […]
# HCCLM3 = assay: Antiproliferative activity against human HCCLM3 cells after 48 hrs by MTT assay; format: functional, cell-based; conditions: HCCLM3, 48 h
# HepG2 [2] = assay: Antiproliferative activity against human HepG2 cells after 48 hrs by MTT assay; format: functional, cell-based; conditions: HepG2, 48 h
# Histone deacetylase 1 [3] = biological target: T1, Histone deacetylase 1; assay: Inhibition of HDAC1 in human HepG2 cells assessed as increase in acetylated histone H3 levels by Western blot analysis; format: cell-based
# How it was run: (§1)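 HepG2 cells were treated at three concentrations (1.25, 2.5 and 5.0), with SAHA as the reference. Acetylated histone H3 and H4 were detected by immunoblotting. Ac-H3 and Ac-H4 band intensities were quantified by densitometric scanning and normalised to β-actin, n = 3.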
# Histone deacetylase 1 [4] = biological target: T1, Histone deacetylase 1; assay: Inhibition of HDAC1 in human HepG2 cells assessed as increase in acetylated histone H4 levels by Western blot analysis; format: cell-based; how it was run: as §1
# HepG2 [5] = assay: Induction of apoptosis in human HepG2 cells after 48 hrs by annexin V-FITC/propidium iodide staining based assay; format: functional, cell-based
# HepG2 [6] = assay: Induction of apoptosis in human HepG2 cells assessed as early apoptotic cells at 1.25 uM after 48 hrs by annexin V-FITC/propidium iodide staining based assay (reference value: 3.2 %); format: functional
# HepG2 [7] = assay: Induction of apoptosis in human HepG2 cells assessed as late apoptotic cells at 1.25 uM after 48 hrs by annexin V-FITC/propidium iodide staining based assay (reference value: 1.8 %); format: functional
# HepG2 [8] = assay: Induction of apoptosis in human HepG2 cells assessed as early apoptotic cells at 2.5 uM after 48 hrs by annexin V-FITC/propidium iodide staining based assay (reference value: 3.2 %); format: functional
# HepG2 [9] = assay: Induction of apoptosis in human HepG2 cells assessed as late apoptotic cells at 2.5 uM after 48 hrs by annexin V-FITC/propidium iodide staining based assay (reference value: 1.8 %); format: functional
# HepG2 [10] = assay: Induction of apoptosis in human HepG2 cells assessed as early apoptotic cells at 5 uM after 48 hrs by annexin V-FITC/propidium iodide staining based assay (reference value: 3.2 %); format: functional
# HepG2 [11] = assay: Induction of apoptosis in human HepG2 cells assessed as late apoptotic cells at 5 uM after 48 hrs by annexin V-FITC/propidium iodide staining based assay (reference value: 1.8 %); format: functional
# HepG2 [12] = assay: Potency index, ratio of SAHA IC50 to test compound IC50 for antiproliferative activity against human HepG2 cells; format: functional
# Histone deacetylase 1 [13] = biological target: T1, Histone deacetylase 1; assay: Potency index, ratio of SAHA IC50 to test compound IC50 for HDAC1 (unknown origin)
# T1 sequence (Q13547 whole entry): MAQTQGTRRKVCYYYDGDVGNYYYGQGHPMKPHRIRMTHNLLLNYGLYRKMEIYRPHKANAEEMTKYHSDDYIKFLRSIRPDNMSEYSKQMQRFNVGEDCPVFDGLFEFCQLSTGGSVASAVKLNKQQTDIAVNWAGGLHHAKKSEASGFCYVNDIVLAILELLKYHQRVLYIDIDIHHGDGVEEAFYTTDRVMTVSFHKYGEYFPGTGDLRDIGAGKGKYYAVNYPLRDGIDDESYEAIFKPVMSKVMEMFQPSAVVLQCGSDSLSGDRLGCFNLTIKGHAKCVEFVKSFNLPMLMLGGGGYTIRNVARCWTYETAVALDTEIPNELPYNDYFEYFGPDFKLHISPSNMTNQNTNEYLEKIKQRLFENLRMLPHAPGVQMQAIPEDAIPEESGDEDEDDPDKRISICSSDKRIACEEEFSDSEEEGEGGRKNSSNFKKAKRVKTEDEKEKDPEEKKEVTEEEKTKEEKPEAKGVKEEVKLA
SMILES,IC50 (Histone deacetylase 1 [1]),IC50 (HCCLM3),IC50 (HepG2 [2]),inhibition (Histone deacetylase 1 [3]),inhibition (Histone deacetylase 1 [4]),Activity (HepG2 [5]),Activity (HepG2 [6]),Activity (HepG2 [7]),Activity (HepG2 [8]),Activity (HepG2 [9]),Activity (HepG2 [10]),Activity (HepG2 [11]),Ratio IC50 (HepG2 [12]),Ratio IC50 (Histone deacetylase 1 [13])
COc1ccc(N(Cc2noc(-c3cccc(F)c3)n2)C(=O)CCCCCC(=O)NO)cc1,10.5 nM,6.56 µM,1030 nM,Dose-dependent effect,Dose-dependent effect,Dose-dependent effect,44.6%,11.1%,44%,14%,50.8%,10%,2 - 4,–
COc1ccc(N(Cc2noc(-c3cccc(C)c3)n2)C(=O)CCCCCC(=O)NO)cc1,12.1 nM,6.83 µM,1680 nM,–,–,–,–,–,–,–,–,–,2 - 4,–
O=C(CCCCCCC(=O)Nc1ccccc1)NO [VORINOSTAT],–,–,–,–,–,–,29.7%,9.3%,33.5%,10.7%,40.4%,10.7%,–,–
COc1ccc(N(Cc2noc(-c3ccccc3)n2)C(=O)CCCCCC(=O)NO)cc1,8.2 nM,5.19 µM,1070 nM,Dose-dependent effect,Dose-dependent effect,Dose-dependent effect,40.7%,10.1%,42.7%,11.3%,50.2%,11.5%,2 - 4,2
